# Tests used:
# Assay type in all cases: functional
# COLO 205 = assay: Cytotoxicity against human COLO205 cells assessed as cell growth at 80 nM by sulforhodamine B assay relative to control; conditions: read-out: Activity
# Procedure, shortened: (§1)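 Run at NCI in the DTP 60-cell-line human tumor panel by standard procedure. Compounds were first screened at a single concentration, then tested at five tenfold-spaced concentrations. GI50 is the concentration reducing treated-cell growth to half that of untreated controls; TGI is the concentration completely halting growth.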
# SN12C = assay: Cytotoxicity against human SN12C cells by sulforhodamine B assay
# Procedure, shortened: (§2)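 NCI Developmental Therapeutics Program 60-cell-line human tumor panel screen, run at NCI. A single-concentration pre-screen was followed by a five-concentration dose-response in 10-fold steps. GI50 is the concentration that reduces growth of treated cells to half that of untreated control cells. TGI is the concentration that completely halts growth.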
# T47D = assay: Cytotoxicity against human T47D cells assessed as cell growth at 800 nM by sulforhodamine B assay relative to control; conditions: read-out: Activity
# SF-268 = assay: Cytotoxicity against human SF268 cells assessed as cell growth at 8 uM by sulforhodamine B assay relative to control; conditions: read-out: Activity
# HT-29 = assay: Cytotoxicity against human HT-29 cells assessed as cell growth at 800 nM by sulforhodamine B assay relative to control; conditions: read-out: Activity
# NCI-H322M = assay: Cytotoxicity against human NCI-H322M cells assessed as cell growth at 8 nM by sulforhodamine B assay relative to control; conditions: read-out: Activity
# HOP-62 [1] = assay: Cytotoxicity against human HOP62 cells assessed as cell growth at 80 nM by sulforhodamine B assay relative to control; conditions: read-out: Activity
# 786-0 = assay: Cytotoxicity against human 786-0 cells assessed as cell growth at 80 nM by sulforhodamine B assay relative to control; conditions: read-out: Activity; procedure, shortened: as §1
# BT-549 = assay: Cytotoxicity against human BT549 cells assessed as cell growth at 800 nM by sulforhodamine B assay relative to control; conditions: read-out: Activity; procedure, shortened: as §1
# MDA-MB-231 = assay: Cytotoxicity against human MDA-MB-231 cells by sulforhodamine B assay; procedure, shortened: as §2
# TK-10 [2] = assay: Cytotoxicity against human TK10 cells assessed as cell growth at 80 uM by sulforhodamine B assay relative to control; conditions: read-out: Activity
# UO-31 = assay: Cytotoxicity against human UO31 cells assessed as cell growth at 8 nM by sulforhodamine B assay relative to control; conditions: read-out: Activity
# TK-10 [3] = assay: Cytotoxicity against human TK10 cells assessed as cell growth at 8 uM by sulforhodamine B assay relative to control; conditions: read-out: Activity
# MCF7 [4] = assay: Cytotoxicity against human MCF7 cells assessed as cell growth at 80 uM by sulforhodamine B assay relative to control; conditions: read-out: Activity
# OVCAR-8 = assay: Cytotoxicity against human OVCAR8 cells assessed as cell growth at 8 uM by sulforhodamine B assay relative to control; conditions: read-out: Activity
# UACC-257 [5] = assay: Cytotoxicity against human UACC257 cells assessed as cell growth at 800 nM by sulforhodamine B assay relative to control; conditions: read-out: Activity
# UACC-62 = assay: Cytotoxicity against human UACC62 cells assessed as cell growth at 800 nM by sulforhodamine B assay relative to control; conditions: read-out: Activity
# MDA-MB-435 = assay: Cytotoxicity against human MDA-MB-435 cells assessed as cell growth at 80 nM by sulforhodamine B assay relative to control; conditions: read-out: Activity
# SF-539 = assay: Cytotoxicity against human SF539 cells assessed as cell growth at 800 nM by sulforhodamine B assay relative to control; conditions: read-out: Activity
# OVCAR-5 [6] = assay: Cytotoxicity against human OVCAR5 cells by sulforhodamine B assay; procedure, shortened: as §2
# RXF 393 = assay: Cytotoxicity against human RXF393 cells by sulforhodamine B assay; procedure, shortened: as §2
# K562 = assay: Cytotoxicity against human K562 cells by sulforhodamine B assay; procedure, shortened: as §2
# UACC-257 [7] = assay: Cytotoxicity against human UACC257 cells assessed as cell growth at 8 uM by sulforhodamine B assay relative to control; conditions: read-out: Activity
# U-251 = assay: Cytotoxicity against human U251 cells assessed as cell growth at 800 nM by sulforhodamine B assay relative to control; conditions: read-out: Activity
# M14 = assay: Cytotoxicity against human M14 cells assessed as cell growth at 8 nM by sulforhodamine B assay relative to control; conditions: read-out: Activity
# SK-MEL-5 [8] = assay: Cytotoxicity against human SK-MEL-5 cells assessed as cell growth at 8 nM by sulforhodamine B assay relative to control; conditions: read-out: Activity
# HOP-62 [9] = assay: Cytotoxicity against human HOP62 cells assessed as cell growth at 80 uM by sulforhodamine B assay relative to control; conditions: read-out: Activity
# NCI-H460 = assay: Cytotoxicity against human NCI-H460 cells by sulforhodamine B assay; procedure, shortened: as §2
# A549 [10] = assay: Cytotoxicity against human A549 cells by sulforhodamine B assay; procedure, shortened: as §1
# HCC 2998 = assay: Cytotoxicity against human HCC2998 cells assessed as cell growth at 80 uM by sulforhodamine B assay relative to control; conditions: read-out: Activity
# NCI-H226 = assay: Cytotoxicity against human NCI-H226 cells by sulforhodamine B assay; procedure, shortened: as §2
# ACHN = assay: Cytotoxicity against human ACHN cells assessed as cell growth at 80 uM by sulforhodamine B assay relative to control; conditions: read-out: Activity; procedure, shortened: as §1
# SK-MEL-28 = assay: Cytotoxicity against human SK-MEL-28 cells assessed as cell growth at 8 uM by sulforhodamine B assay relative to control; conditions: read-out: Activity
# OVCAR-4 = assay: Cytotoxicity against human OVCAR4 cells assessed as cell growth at 80 nM by sulforhodamine B assay relative to control; conditions: read-out: Activity
# MCF7 [11] = assay: Cytotoxicity against human MCF7 cells assessed as cell growth at 8 nM by sulforhodamine B assay relative to control; conditions: read-out: Activity
# OVCAR-5 [12] = assay: Cytotoxicity against human OVCAR5 cells assessed as cell growth at 8 uM by sulforhodamine B assay relative to control; conditions: read-out: Activity
# A549 [13] = assay: Cytotoxicity against human A549 cells assessed as cell growth at 8 nM by sulforhodamine B assay relative to control; conditions: read-out: Activity; procedure, shortened: as §1
# TK-10 [14] = assay: Cytotoxicity against human TK10 cells assessed as cell growth at 8 nM by sulforhodamine B assay relative to control; conditions: read-out: Activity
# SK-MEL-5 [15] = assay: Cytotoxicity against human SK-MEL-5 cells assessed as cell growth at 80 nM by sulforhodamine B assay relative to control; conditions: read-out: Activity
# SNB-19 = assay: Cytotoxicity against human SNB19 cells assessed as cell growth at 8 nM by sulforhodamine B assay relative to control; conditions: read-out: Activity
# SF-295 = assay: Cytotoxicity against human SF295 cells assessed as cell growth at 800 nM by sulforhodamine B assay relative to control; conditions: read-out: Activity
# OVCAR-5 [16] = assay: Cytotoxicity against human OVCAR5 cells assessed as cell growth at 8 nM by sulforhodamine B assay relative to control; conditions: read-out: Activity
# RPMI-8226 = assay: Cytotoxicity against human RPMI8226 cells assessed as cell growth at 80 nM by sulforhodamine B assay relative to control; conditions: read-out: Activity
# [17] = read-out: pLC50 (the source's name) (converted)
smiles,measurement,setting,value
C/C=C1\NC(=O)[C@H](Cc2ccccc2)NC(=O)[C@@H](C(C)C)NC(=O)[C@@H]([C@@H](C)CC)NC(=O)[C@H](NC(=O)[C@H](NC(=O)[C@H](CCCNCc2ccc(N3CCOCC3)cc2)NC(=O)[C@H]2CCCN2C(=O)[C@H](NC(=O)[C@@H](NC(=O)[C@@H](NC(=O)[C@H](NC(=O)CCCC(C)C)C(C)C)[C@@H](C)O)C(C)C)C(C)C)[C@@H](C)CC)[C@@H](C)OC(=O)[C@H](C(C)C)NC1=O,growth at 0.08 µM,COLO 205,95%
same,GI50,SN12C,1.41 µM
same,LC50,SN12C,> 75.9 µM
same,TGI,SN12C; read-out: pTGI (converted),3.31 µM
same,growth at 0.8 µM,T47D,-23%
same,growth at 8 µM,SF-268,-52%
same,growth at 0.8 µM,HT-29,3%
same,growth at 0.008 µM,NCI-H322M,109%
same,growth at 0.08 µM,HOP-62 [1],103%
same,growth at 0.08 µM,786-0,93%
same,growth at 0.8 µM,BT-549,89%
same,GI50,MDA-MB-231,2.63 µM
same,LC50,MDA-MB-231,> 75.9 µM
same,TGI,MDA-MB-231; read-out: pTGI (converted),15.5 µM
same,growth at 80 µM,TK-10 [2],-56%
same,growth at 0.008 µM,UO-31,101%
same,growth at 8 µM,TK-10 [3],-77%
same,growth at 80 µM,MCF7 [4],6%
same,growth at 8 µM,OVCAR-8,-34%
same,growth at 0.8 µM,UACC-257 [5],93%
same,growth at 0.8 µM,UACC-62,100%
same,growth at 0.08 µM,MDA-MB-435,99%
same,growth at 0.8 µM,SF-539,93%
same,GI50,OVCAR-5 [6],0.933 µM
same,TGI,OVCAR-5 [6]; read-out: pTGI (converted),2.19 µM
same,GI50,RXF 393,1.58 µM
same,LC50,RXF 393,> 75.9 µM
same,TGI,RXF 393; read-out: pTGI (converted),3.55 µM
same,GI50,K562,4.79 µM
same,CC50,K562; [17],> 75.9 µM
same,TGI,K562; read-out: pTGI (converted),22.9 µM
same,growth at 8 µM,UACC-257 [7],-76%
same,growth at 0.8 µM,U-251,72%
same,growth at 0.008 µM,M14,99%
same,growth at 0.008 µM,SK-MEL-5 [8],105%
same,growth at 80 µM,HOP-62 [9],-55%
same,GI50,NCI-H460,2 µM
same,CC50,NCI-H460; [17],> 75.9 µM
same,GI50,A549 [10]; read-out: GI50,0.175 µM
same,GI50,A549 [10]; read-out: pGI50 (converted),0.174 µM
same,growth at 80 µM,HCC 2998,-69%
same,GI50,NCI-H226,1.66 µM
same,TGI,NCI-H226; read-out: pTGI (converted),3.39 µM
same,growth at 80 µM,ACHN,-76%
same,growth at 8 µM,SK-MEL-28,-85%
same,growth at 0.08 µM,OVCAR-4,102%
same,growth at 0.008 µM,MCF7 [11],102%
same,growth at 8 µM,OVCAR-5 [12],-74%
same,growth at 0.008 µM,A549 [13],99%
same,growth at 0.008 µM,TK-10 [14],118%
same,growth at 0.08 µM,SK-MEL-5 [15],101%
same,growth at 0.008 µM,SNB-19,95%
same,growth at 0.8 µM,SF-295,101%
same,growth at 0.008 µM,OVCAR-5 [16],97%
same,growth at 0.08 µM,RPMI-8226,113%
